Laboratory results from ChEMBL document CHEMBL1128708, “Synthesis of alkyl chain-modified ether lipids and evaluation of their in vitro cytotoxicity” (J Med Chem, 1995).

Tested on: K562
Assay: Antiproliferative activity of compound was measured on human tumor cell line K-562.
Type: functional, cell-based
Conditions: Homo sapiens, K562
Procedure, shortened: (§1)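 Suspension cells at 1 × 10^6 cells/mL in RPMI-1640 with 10% heat-inactivated FCS and 2 mM L-glutamine, 37 °C, 5% CO2. Incubated 120 h with graded ether lipid concentrations (final EtOH ≤0.2%), then counted electronically. IC50 from dose–response curves; two experiments in duplicate, average ± SD.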

Point of comparison: `CCCCCCC(=O)CCCCCCCCCCCOCC(COP(=O)([O-])OCC[N+](C)(C)C)OC` (stereo not drawn), IC50 84.5 µM. Against it:
- CCCCCCCCCCCCCCCCC(=O)COCC(COP(=O)([O-])OCC[N+](C)(C)C)OC (stereo not drawn) — 9.4-fold lower, 9 µM
- CCCCCCCCCCCC(=O)CCCCCCOCC(COP(=O)([O-])OCC[N+](C)(C)C)OC (stereo not drawn) — 2-fold lower, 41.4 µM
- CCCCCCCCCCCCCCCCCCOCC(COP(=O)([O-])OCC[N+](C)(C)C)OC (stereo not drawn) [EDELFOSINE] — 14-fold lower, 6.1 µM
- CCCCCCCCCCCC(=O)CCCCCCOC[C@@H](COP(=O)([O-])OCC[N+](C)(C)C)OC — 2.1-fold lower, 40.2 µM
- CCCCCCCCCCCCCCC(=O)CCCOCC(COP(=O)([O-])OCC[N+](C)(C)C)OC (stereo not drawn) — 8-fold lower, 10.5 µM

Same assay, conditions: k562

`CCCCCCCCCCCC(=O)CCCCCCOC[C@@H](COP(=O)([O-])OCC[N+](C)(C)C)OC` showed an IC50 of 39.2 µM.

Species: Rattus norvegicus
Assay: Maximal non-erythrolytic concentration(MNEC) was measured in erythrocytes from rat citreated blood
Type: functional
Conditions: not given
Procedure, shortened: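 Rat citrated-blood erythrocytes washed in HBSS and mixed 9:1 with test solution for 30 min at 37 °C. Lysis read spectrophotometrically at 546 nm. Value reported as the maximal concentration (μM) causing no erythrolysis.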

Point of comparison: `CCCCCCCCCCCCCCCCCCOCC(COP(=O)([O-])OCC[N+](C)(C)C)OC` (stereo not drawn) [EDELFOSINE], MNEC 2 µM. Against it:
- COC(COCCCCCCCCCCCCCCCCc1ccccc1)COP(=O)([O-])OCC[N+](C)(C)C (stereo not drawn) — 5-fold higher, 10 µM
- CCCCCCCCCCCC(C)CCCCCCOCC(COP(=O)([O-])OCC[N+](C)(C)C)OC (stereo not drawn) — 2.5-fold higher, 5 µM
- CCCCCCCCCCCC(=O)CCCCCCOCC(COCCCCC[N+](C)(C)C)OC.[Br-] (stereo not drawn) — 2.5-fold higher, 5 µM
- CCCCCCCCCCCCCCCCC(=O)COCC(COP(=O)([O-])OCC[N+](C)(C)C)OC (stereo not drawn) — 2.5-fold higher, 5 µM
- CCCCCCCCCCCC(=O)CCCCCCOCC(COP(=O)([O-])OCC[N+](C)(C)C)OC (stereo not drawn) — 10-fold higher, 20 µM
- CCCCCCC(=O)CCCCCCCCCCCOCC(COP(=O)([O-])OCC[N+](C)(C)C)OC (stereo not drawn) — 25-fold higher, 50 µM
- CCCCCCCCCCCC(=O)CCCCCCOC[C@@H](COP(=O)([O-])OCC[N+](C)(C)C)OC — 10-fold higher, 20 µM
- CCCCCCCCCCCCCCC(=O)CCCOCC(COP(=O)([O-])OCC[N+](C)(C)C)OC (stereo not drawn) — 5-fold higher, 10 µM

`CCCCCCCCCCCCCCCCCCOCC(COP(=O)(O)OC[C@@H](N)C(=O)O)OC` (stereo partly drawn) gave an MNEC greater than 200 µM.
Molecule `COC(COCCCCCCCCCCC(O)c1ccccc1)COP(=O)([O-])OCC[N+](C)(C)C` (stereo not drawn) has an MNEC greater than 200 µM.

Tested on: HL-60
Assay: Cytotoxicity measured in HL-60 leukemic cells after a 24 hr incubation period.
Type: functional, cell-based, Homo sapiens
Conditions: Homo sapiens, HL-60, 24 h
Procedure, shortened: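 HL-60 cells kept in RPMI-1640 with 5% heat-inactivated FCS, penicillin/streptomycin and 2 mM L-glutamine, >90% viable before use. 10^6 cells/mL exposed 24 h to 2.5–160 μM (twofold steps). Viability by trypan blue exclusion, as % viable cells versus total control cells. IC50 taken as the concentration giving 50% mortality. Two experiments in triplicate; compounds with IC50 >30 μM tested once.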

Point of comparison: `CCCCCCCCCCCCCCCCCCOCC(COP(=O)(O)OC[C@@H](N)C(=O)O)OC` (stereo partly drawn), IC50 25.2 µM. Against it:
- COC(COCCCCCCCCCCCCCCCCc1ccccc1)COP(=O)([O-])OCC[N+](C)(C)C (stereo not drawn) — 1.9-fold lower, 13.2 µM
- CCCCCCCCCCCC(C)CCCCCCOCC(COP(=O)([O-])OCC[N+](C)(C)C)OC (stereo not drawn) — 2.8-fold lower, 8.9 µM
- CCCCCCCCCCCC(=O)CCCCCCOCC(COCCCCC[N+](C)(C)C)OC.[Br-] (stereo not drawn) — 6-fold lower, 4.2 µM
- COC(COCCCCCCCCCCC(O)c1ccccc1)COP(=O)([O-])OCC[N+](C)(C)C (stereo not drawn) — higher, > 160 µM
- CCCCCCCCCCCCCCCCC(=O)COCC(COP(=O)([O-])OCC[N+](C)(C)C)OC (stereo not drawn) — 7.2-fold lower, 3.5 µM
- CCCCCCCCCCCC(=O)CCCCCCOCC(COP(=O)([O-])OCC[N+](C)(C)C)OC (stereo not drawn) — 2.8-fold lower, 9.1 µM
- CCCCCCCCCCCCCCCCCCOCC(COP(=O)([O-])OCC[N+](C)(C)C)OC (stereo not drawn) [EDELFOSINE] — 4.1-fold lower, 6.1 µM
- CCCCCCC(=O)CCCCCCCCCCCOCC(COP(=O)([O-])OCC[N+](C)(C)C)OC (stereo not drawn) — 1.8-fold higher, 45 µM
- CCCCCCCCCCCC(=O)CCCCCCOC[C@@H](COP(=O)([O-])OCC[N+](C)(C)C)OC — 4.3-fold lower, 5.9 µM
- CCCCCCCCCCCCCCC(=O)CCCOCC(COP(=O)([O-])OCC[N+](C)(C)C)OC (stereo not drawn) — 6.1-fold lower, 4.1 µM

Same assay, conditions: hl-60

`CCCCCCCCCCCC(=O)CCCCCCOC[C@@H](COP(=O)([O-])OCC[N+](C)(C)C)OC` gave an IC50 of 11.3 µM.

Tested on: not listed separately
Assay: Partition coefficient (logP)
Type: physicochemical
Conditions: octanol/water; read-out: logP
Procedure, shortened: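 Calculated rather than measured, for the C-1 chain including the ether O atom, by the Viswanadhan atom-based method.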

Point of comparison: `CCCCCCCCCCCC(=O)CCCCCCOCC(COP(=O)([O-])OCC[N+](C)(C)C)OC` (stereo not drawn), logP 5.92. Against it:
- COC(COCCCCCCCCCCCCCCCCc1ccccc1)COP(=O)([O-])OCC[N+](C)(C)C (stereo not drawn) — higher, 7.59
- CCCCCCCCCCCC(C)CCCCCCOCC(COP(=O)([O-])OCC[N+](C)(C)C)OC (stereo not drawn) — higher, 7.1
- COC(COCCCCCCCCCCC(O)c1ccccc1)COP(=O)([O-])OCC[N+](C)(C)C (stereo not drawn) — lower, 4.7
- CCCCCCCCCCCCCCCCC(=O)COCC(COP(=O)([O-])OCC[N+](C)(C)C)OC (stereo not drawn) — higher, 6.29
- CCCCCCCCCCCCCCCCCCOCC(COP(=O)([O-])OCC[N+](C)(C)C)OC (stereo not drawn) [EDELFOSINE] — higher, 6.77
- CCCCCCC(=O)CCCCCCCCCCCOCC(COP(=O)([O-])OCC[N+](C)(C)C)OC (stereo not drawn) — the same, 5.92
- CCCCCCCCCCCC(=O)CCCCCCOC[C@@H](COP(=O)([O-])OCC[N+](C)(C)C)OC — the same, 5.92
- CCCCCCCCCCCCCCC(=O)CCCOCC(COP(=O)([O-])OCC[N+](C)(C)C)OC (stereo not drawn) — the same, 5.92

Tested on: HL-60
Assay: Antiproliferative activity of compound was measured on human tumor cell line HL-60.
Type: functional, cell-based
Conditions: Homo sapiens, HL-60
Procedure, shortened: as §1

Point of comparison: `CCCCCCC(=O)CCCCCCCCCCCOCC(COP(=O)([O-])OCC[N+](C)(C)C)OC` (stereo not drawn), IC50 12.3 µM. Against it:
- CCCCCCCCCCCCCCCCC(=O)COCC(COP(=O)([O-])OCC[N+](C)(C)C)OC (stereo not drawn) — 9.5-fold lower, 1.3 µM
- CCCCCCCCCCCC(=O)CCCCCCOCC(COP(=O)([O-])OCC[N+](C)(C)C)OC (stereo not drawn) — 4.1-fold lower, 3 µM
- CCCCCCCCCCCCCCCCCCOCC(COP(=O)([O-])OCC[N+](C)(C)C)OC (stereo not drawn) [EDELFOSINE] — 12-fold lower, 1 µM
- CCCCCCCCCCCC(=O)CCCCCCOC[C@@H](COP(=O)([O-])OCC[N+](C)(C)C)OC — 2.8-fold lower, 4.4 µM
- CCCCCCCCCCCCCCC(=O)CCCOCC(COP(=O)([O-])OCC[N+](C)(C)C)OC (stereo not drawn) — 11-fold lower, 1.1 µM

Same assay, conditions: hl-60

With `CCCCCCCCCCCC(=O)CCCCCCOC[C@@H](COP(=O)([O-])OCC[N+](C)(C)C)OC` the IC50 was 3 µM.

Tested on: A-431
Assay: Antiproliferative activity of compound was measured on human tumor cell line A431.
Type: functional, cell-based
Conditions: Homo sapiens, A-431
Procedure, shortened: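 Adherent cells trypsinized and seeded at 5000 cells/cm2, grown in RPMI-1640 with 10% heat-inactivated FCS and 2 mM L-glutamine. After 24 h, graded concentrations dissolved in complete medium were added for 48 h (final EtOH ≤0.2%). Cells fixed with 10% TCA and stained with 0.4% SRB in 1% acetic acid. Dye solubilized in 10 mM Tris pH 10.4 and read at 550 nm, background-corrected. IC50 from dose–response curves; two to five experiments, eight replicates each.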

Point of comparison: `CCCCCCCCCCCC(=O)CCCCCCOC[C@@H](COP(=O)([O-])OCC[N+](C)(C)C)OC`, IC50 19.7 µM. Against it:
- CCCCCCCCCCCCCCCCC(=O)COCC(COP(=O)([O-])OCC[N+](C)(C)C)OC (stereo not drawn) — within 1.5-fold, 14.2 µM
- CCCCCCCCCCCC(=O)CCCCCCOCC(COP(=O)([O-])OCC[N+](C)(C)C)OC (stereo not drawn) — within 1.5-fold, 21.1 µM
- CCCCCCCCCCCCCCCCCCOCC(COP(=O)([O-])OCC[N+](C)(C)C)OC (stereo not drawn) [EDELFOSINE] — within 1.5-fold, 13.5 µM
- CCCCCCC(=O)CCCCCCCCCCCOCC(COP(=O)([O-])OCC[N+](C)(C)C)OC (stereo not drawn) — 2.1-fold higher, 40.6 µM
- CCCCCCCCCCCCCCC(=O)CCCOCC(COP(=O)([O-])OCC[N+](C)(C)C)OC (stereo not drawn) — within 1.5-fold, 13.5 µM

Same assay, conditions: a-431

For `CCCCCCCCCCCC(=O)CCCCCCOC[C@@H](COP(=O)([O-])OCC[N+](C)(C)C)OC`, the IC50 was 21.8 µM.
